Experimental data published in ChEMBL document CHEMBL1629635, “Effect of DNase and antibiotics on biofilm characteristics” (2009).
Values after ≈ are worked out from the molar mass of the structure shown. Active and inactive are the calls of the source. The rule behind the calls is not given here.

What was measured:
Staphylococcus aureus [1] = test: Bactericidal activity against Staphylococcus aureus ATCC 29213 assessed as eradication of pre-formed biofilm at 1 to 10 times MIC after 24 hrs by serial dilution; assay type: functional, organism-based
Procedure, shortened: (§1)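 Biofilms were grown 24 h at 37°C in 96-well plates from a 24-h broth culture (inoculum 7.53 ± 0.22 log10 CFU/ml). […] Read-out was crystal-violet biomass (OD570) and CFU by serial dilution plating.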

Klebsiella pneumoniae [2] = test: Antimicrobial activity against Klebsiella pneumoniae VT 1367 by broth microdilution method; assay type: functional
Procedure, shortened: (§2)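 MICs by broth microdilution following CLSI guidelines, in cation-adjusted Mueller-Hinton broth or Haemophilus test medium broth. Cultures were grown at 37°C without shaking.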

Haemophilus influenzae [3] = test: Antimicrobial activity against Haemophilus influenzae VT450-2006 by broth microdilution method; assay type: functional; procedure, shortened: as §2
Escherichia coli [4] = test: Antimicrobial activity against Escherichia coli ATCC 25922 by broth microdilution method; assay type: functional; procedure, shortened: as §2
Escherichia coli [5] = test: Bactericidal activity against Escherichia coli ATCC 25922 assessed as eradication of pre-formed biofilm at 1 to 10 times MIC after 24 hrs; assay type: functional, organism-based; procedure, shortened: as §1
Pseudomonas aeruginosa [6] = test: Antimicrobial activity against Pseudomonas aeruginosa ATCC 27853 by broth microdilution method; assay type: functional; procedure, shortened: as §2
Haemophilus influenzae [7] = test: Bactericidal activity against Haemophilus influenzae VT450-2006 assessed as eradication of pre-formed biofilm at 1 to 10 times MIC after 24 hrs; assay type: functional, organism-based; procedure, shortened: as §1
Haemophilus influenzae [8] = test: Bactericidal activity against Haemophilus influenzae VT450-2006 assessed as eradication of pre-formed biofilm at 50 times MIC after 24 hrs by serial dilution; assay type: functional
Procedure, shortened: (§3)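 Preformed 24-h biofilms in 96-well plates got antibiotic at 50 times MIC, DNase I at 5 μg/ml, or both, for 24 h at 37°C. Wells were scraped into 1.0 ml of 0.15 M phosphate buffer pH 7.2, serially diluted and plated; result is log10 CFU/well. Mean ± SEM of three independent experiments, counts done in triplicate.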

Escherichia coli [9] = test: Bactericidal activity against Escherichia coli ATCC 25922 assessed as eradication of pre-formed biofilm at 50 times MIC after 24 hrs by serial dilution; assay type: functional; procedure, shortened: as §3
Streptococcus pyogenes [10] = test: Bactericidal activity against Streptococcus pyogenes VT 59 assessed as eradication of pre-formed biofilm at 1 to 10 times MIC after 24 hrs; assay type: functional, organism-based; procedure, shortened: as §1
Staphylococcus aureus [11] = test: Antimicrobial activity against Staphylococcus aureus ATCC 29213 by broth microdilution method; assay type: functional; procedure, shortened: as §2
Pseudomonas aeruginosa [12] = test: Bactericidal activity against Pseudomonas aeruginosa ATCC 27853 assessed as eradication of pre-formed biofilm at 1 to 10 times MIC after 24 hrs; assay type: functional, organism-based; procedure, shortened: as §1
Klebsiella pneumoniae [13] = test: Bactericidal activity against Klebsiella pneumoniae VT 1367 assessed as eradication of pre-formed biofilm at 1 to 10 times MIC after 24 hrs; assay type: functional, organism-based; procedure, shortened: as §1
Pseudomonas aeruginosa [14] = test: Bactericidal activity against Pseudomonas aeruginosa ATCC 27853 assessed as eradication of pre-formed biofilm at 50 times MIC after 24 hrs; assay type: functional
Procedure, shortened: (§4)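 24-h, 37°C 96-well biofilms were washed three times with 0.15 M phosphate buffer pH 7.2. They were treated 24 h at 37°C with antibiotic at 50 times MIC, alone or with DNase I at 5 μg/ml, in medium. Biomass: 0.1% crystal violet for 30 min at room temperature, water washes, ethanol-acetone (80:20) solubilization, absorbance at 570 nm.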

Streptococcus pyogenes [15] = test: Bactericidal activity against Streptococcus pyogenes VT 59 assessed as eradication of pre-formed biofilm at 50 times MIC after 24 hrs by serial dilution; assay type: functional; procedure, shortened: as §3
Staphylococcus aureus [16] = test: Bactericidal activity against Staphylococcus aureus ATCC 29213 assessed as eradication of pre-formed biofilm at 50 times MIC after 24 hrs by serial dilution; assay type: functional; procedure, shortened: as §3
Acinetobacter baumannii [17] = test: Bactericidal activity against Acinetobacter baumannii VT 126 assessed as eradication of pre-formed biofilm at 1 to 10 times MIC after 24 hrs; assay type: functional, organism-based; procedure, shortened: as §1
Escherichia coli [18] = test: Bactericidal activity against Escherichia coli ATCC 25922 assessed as eradication of pre-formed biofilm at 50 times MIC after 24 hrs; assay type: functional; procedure, shortened: as §4
Acinetobacter baumannii [19] = test: Antimicrobial activity against Acinetobacter baumannii VT 126 by broth microdilution method; assay type: functional; procedure, shortened: as §2
Acinetobacter baumannii [20] = test: Bactericidal activity against Acinetobacter baumannii VT 126 assessed as eradication of pre-formed biofilm at 50 times MIC after 24 hrs by serial dilution; assay type: functional; procedure, shortened: as §3
Streptococcus pyogenes [21] = test: Antimicrobial activity against Streptococcus pyogenes VT 59 by broth microdilution method; assay type: functional; procedure, shortened: as §2
Pseudomonas aeruginosa [22] = test: Bactericidal activity against Pseudomonas aeruginosa ATCC 27853 assessed as eradication of pre-formed biofilm at 50 times MIC after 24 hrs by serial dilution; assay type: functional; procedure, shortened: as §3
Klebsiella pneumoniae [23] = test: Bactericidal activity against Klebsiella pneumoniae VT 1367 assessed as eradication of pre-formed biofilm at 50 times MIC after 24 hrs by serial dilution; assay type: functional; procedure, shortened: as §3
Streptococcus pyogenes [24] = test: Bactericidal activity against Streptococcus pyogenes VT 59 assessed as eradication of pre-formed biofilm at 50 times MIC after 24 hrs; assay type: functional; procedure, shortened: as §4
Klebsiella pneumoniae [25] = test: Bactericidal activity against Klebsiella pneumoniae VT 1367 assessed as eradication of pre-formed biofilm at 50 times MIC after 24 hrs; assay type: functional; procedure, shortened: as §4
Haemophilus influenzae [26] = test: Bactericidal activity against Haemophilus influenzae VT450-2006 assessed as eradication of pre-formed biofilm at 50 times MIC after 24 hrs; assay type: functional; procedure, shortened: as §4
Acinetobacter baumannii [27] = test: Bactericidal activity against Acinetobacter baumannii VT 126 assessed as eradication of pre-formed biofilm at 50 times MIC after 24 hrs; assay type: functional; procedure, shortened: as §4
Staphylococcus aureus [28] = test: Bactericidal activity against Staphylococcus aureus ATCC 29213 assessed as eradication of pre-formed biofilm at 50 times MIC after 24 hrs; assay type: functional; procedure, shortened: as §4

Row | MIC (Klebsiella pneumoniae [2]) [µg/mL] | MIC (Haemophilus influenzae [3]) [µg/mL] | MIC (Escherichia coli [4]) [µg/mL] | MIC (Pseudomonas aeruginosa [6]) [µg/mL] | MIC (Staphylococcus aureus [11]) [µg/mL] | MIC (Acinetobacter baumannii [19]) [µg/mL] | MIC (Streptococcus pyogenes [21]) [µg/mL] | SMILES | inhibition (Staphylococcus aureus [1]) | inhibition (Escherichia coli [5]) | inhibition (Haemophilus influenzae [7]) | log10cfu (Haemophilus influenzae [8]) | log10cfu (Escherichia coli [9]) | inhibition (Streptococcus pyogenes [10]) | inhibition (Pseudomonas aeruginosa [12]) | inhibition (Klebsiella pneumoniae [13]) | inhibition (INH) (Pseudomonas aeruginosa [14]) [%] | log10cfu (Streptococcus pyogenes [15]) | log10cfu (Staphylococcus aureus [16]) | inhibition (Acinetobacter baumannii [17]) | inhibition (INH) (Escherichia coli [18]) [%] | other results
1 | 64 (≈ 183 µM) | 0.5 (≈ 1.43 µM) | 16 (≈ 45.8 µM) | 128 (≈ 366 µM) | 0.025 (≈ 0.0715 µM) | 50 (≈ 143 µM) | 0.25 (≈ 0.715 µM) | CC1(C)S[C@@H]2[C@H](NC(=O)[C@H](N)c3ccccc3)C(=O)N2[C@H]1C(=O)O [AMPICILLIN] | inactive | inactive | inactive | 8.44 | 8.55 | inactive | inactive | inactive | 10 | 8.16 | 9.51 | inactive | 10 | log10cfu (Acinetobacter baumannii [20]): 8.29; log10cfu (Pseudomonas aeruginosa [22]): 8.62; log10cfu (Klebsiella pneumoniae [23]): 8.33
2 | – | 1 (≈ 1.34 µM) | – | – | 0.3 (≈ 0.401 µM) | – | 0.25 (≈ 0.334 µM) | CC[C@H]1OC(=O)[C@H](C)[C@@H](O[C@H]2C[C@@](C)(OC)[C@@H](O)[C@H](C)O2)[C@H](C)[C@@H](O[C@@H]2O[C@H](C)C[C@H](N(C)C)[C@H]2O)[C@](C)(O)C[C@@H](C)CN(C)[C@H](C)[C@@H](O)[C@]1(C)O [AZITHROMYCIN] | inactive | inactive | inactive | 8.14 | – | inactive | inactive | inactive | – | 8.24 | 9.75 | inactive | – | inhibition (INH) (Streptococcus pyogenes [24]): 20%
3 | 0.06 (≈ 0.132 µM) | 0.16 (≈ 0.351 µM) | 1.5 (≈ 3.29 µM) | 64 (≈ 141 µM) | 3.8 (≈ 8.34 µM) | 1.5 (≈ 3.29 µM) | 0.03 (≈ 0.0659 µM) | CO/N=C(\C(=O)N[C@@H]1C(=O)N2C(C(=O)O)=C(COC(C)=O)CS[C@H]12)c1csc(N)n1 [CEFOTAXIME] | inactive | inactive | inactive | 8.45 | 8.66 | inactive | inactive | inactive | 10 | 8.2 | 9.67 | inactive | 10 | log10cfu (Acinetobacter baumannii [20]): 8.32; log10cfu (Pseudomonas aeruginosa [22]): 8.68; log10cfu (Klebsiella pneumoniae [23]): 8.54
4 | 0.15 | 0.07 | 0.035 | 0.6 | 0.3 | 8 | 0.5 | C[C@H]1COc2c(N3CCN(C)CC3)c(F)cc3c(=O)c(C(=O)O)cn1c23.C[C@H]1COc2c(N3CCN(C)CC3)c(F)cc3c(=O)c(C(=O)O)cn1c23.O [LEVOFLOXACIN] | inactive | inactive | inactive | 8.25 | 8.46 | inactive | inactive | inactive | 10 | 6.39 | 7.39 | inactive | 10 | inhibition (INH) (Klebsiella pneumoniae [25]): 10%; inhibition (INH) (Haemophilus influenzae [26]): 10%; inhibition (INH) (Acinetobacter baumannii [27]): 10%; log10cfu (Acinetobacter baumannii [20]): 8.26; log10cfu (Pseudomonas aeruginosa [22]): 8.69; inhibition (INH) (Streptococcus pyogenes [24]): 10%; inhibition (INH) (Staphylococcus aureus [28]): 10%; log10cfu (Klebsiella pneumoniae [23]): 8.62
5 | 16 (≈ 19.4 µM) | 0.8 (≈ 0.972 µM) | 8 (≈ 9.72 µM) | 16 (≈ 19.4 µM) | 0.25 (≈ 0.304 µM) | 8 (≈ 9.72 µM) | 0.25 (≈ 0.304 µM) | CO[C@H]1/C=C/O[C@@]2(C)Oc3c(C)c(O)c4c(O)c(c(/C=N/N5CCN(C)CC5)c(O)c4c3C2=O)NC(=O)/C(C)=C\C=C\[C@H](C)[C@H](O)[C@@H](C)[C@@H](O)[C@@H](C)[C@H](OC(C)=O)[C@@H]1C [RIFAMPIN] | inactive | inactive | inactive | 8.14 | 8.58 | inactive | inactive | inactive | 10 | 6.44 | 7.5 | inactive | 10 | inhibition (INH) (Klebsiella pneumoniae [25]): 10%; inhibition (INH) (Haemophilus influenzae [26]): 10%; inhibition (INH) (Acinetobacter baumannii [27]): 10%; log10cfu (Acinetobacter baumannii [20]): 8.15; log10cfu (Pseudomonas aeruginosa [22]): 8.56; inhibition (INH) (Streptococcus pyogenes [24]): 10%; inhibition (INH) (Staphylococcus aureus [28]): 10%; log10cfu (Klebsiella pneumoniae [23]): 8.5
